Measurements taken from ChEMBL document CHEMBL1124474, “7-[3-(4-acetyl-3-methoxy-2-propylphenoxy)propoxy]-3,4-dihydro-8- propyl-2H-1-benzopyran-2-carboxylic acid: an orally active selective leukotriene B4 receptor antagonist” (J Med Chem, 1989).
Activity calls are given as the source filed them. The calls are words filed in the database; no cut-off is given here.

Key:
Homo sapiens [1] = species: Homo sapiens; experiment: Inhibition of human neutrophil leukotriene B4 induced neutrophil degranulation at 10e-5 M compound concentration; NA = not active; type: functional
How it was run: (§1)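 Human neutrophils (3×10^6 in 1 mL HBSS) preincubated with cytochalasin B (5 µg) 5 min at 37 °C, then compound 7 min, then stimulated 2-20 min with LTB4 5×10^-8 M. Degranulation read as myeloperoxidase released into medium; pellets sonicated in phosphate buffer with 0.4% Triton X-100, supernatants brought to 0.4% Triton, both assayed.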

Homo sapiens [2] = species: Homo sapiens; experiment: Inhibition of human neutrophil leukotriene B4 induced neutrophil chemotaxis at 10e-5 M compound concentration; NA = not active; type: functional
How it was run: (§2)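 Human neutrophils isolated from citrated peripheral blood by 5% dextran sedimentation, Histopaque centrifugation and hypotonic erythrocyte lysis. 3×10^6 cells/mL in HEPES-buffered HBSS in upper well of modified Boyden chamber; lower well, across polycarbonate membrane, held HBSS or 3×10^-8 M LTB4 ± compound. 90 min, 37 °C; lower-well cells lysed, nuclei counted (Coulter); % inhibition after subtracting mean HBSS random migration.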

Cavia porcellus = experiment: Topical effective dose when coapplied with phorbol ester (PMA) was assessed by ear weight as a reflection of edema; type: functional
Bos taurus = species: Bos taurus; experiment: Inhibition of bovine heart phosphodiesterase at 50 uM (no inhibition)
Homo sapiens [3] = species: Homo sapiens; experiment: Inhibition of human neutrophil leukotriene B4 induced neutrophil chemotaxis; type: functional; how it was run: as §2
Homo sapiens [4] = species: Homo sapiens; experiment: Inhibition of human neutrophil leukotriene B4 induced neutrophil degranulation; type: functional; how it was run: as §1
Homo sapiens [5] = experiment: Blood plasma levels of compound after 40 mg/kg oral dose of compound at 12 hr; type: functional, organism-based; set-up: dose 40 mg/kg
How it was run: (§3)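 Single 40 mg/kg oral dose; blood plasma drug level sampled at 1 h and 12 h after dosing.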

[6] = target: T1, Cysteinyl leukotriene receptor 1 (Cavia porcellus) (UniProt Q2NNR5); experiment: Inhibition of binding to the leukotriene D4 receptor at 1*10e-5 M concentration
T1 sequence (whole entry): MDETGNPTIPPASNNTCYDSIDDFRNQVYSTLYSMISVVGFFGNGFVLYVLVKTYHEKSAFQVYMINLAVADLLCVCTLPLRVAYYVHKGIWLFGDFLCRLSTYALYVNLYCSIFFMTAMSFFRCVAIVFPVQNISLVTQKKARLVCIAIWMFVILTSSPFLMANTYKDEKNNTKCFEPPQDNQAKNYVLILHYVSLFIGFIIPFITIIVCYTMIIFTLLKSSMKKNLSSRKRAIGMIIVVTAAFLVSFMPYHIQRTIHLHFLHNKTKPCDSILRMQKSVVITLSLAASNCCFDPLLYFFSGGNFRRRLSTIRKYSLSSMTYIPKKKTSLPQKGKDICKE
How it was run: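 Competition binding at LTD4 receptor: protein adjusted to about 0.1 nM receptor with 1 nM [3H]LTD4, 30 min at 24 °C; bound and free ligand separated by filtration. Compound tested at 1×10^-5 M.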

Homo sapiens [7] = experiment: Blood plasma levels of compound after 40 mg/kg oral dose of compound at 1 hr; type: functional, organism-based; set-up: dose 40 mg/kg; how it was run: as §3

| inhibition (Bos taurus) | IC50 (Homo sapiens [3]) [µM] | IC50 (Homo sapiens [4]) [µM] | inhibition [6] [%] | SMILES | Activity (Homo sapiens [1]) | Activity (Homo sapiens [2]) | ED50 (Cavia porcellus) [uM ear-1] | Plasma level (Homo sapiens [5]) [µg/mL] | Plasma level (Homo sapiens [7]) [µg/mL] |
| --- | --- | --- | --- | --- | --- | --- | --- | --- | --- |
| – | – | – | – | CCCc1c(OCCCOc2ccc3c(c2CCC)OC(C(=O)O)CC3)ccc(C(C)=O)c1O (centres undefined) | inactive | inactive | – | – | – |
| inactive | 2 | 1 | 4 | CCCc1c(OCCCOc2ccc(C(C)=O)c(OC)c2CCC)ccc2c1OC(C(=O)O)CC2 (centres undefined) [SC-41390] | – | – | 4.1 | 12 | 7 |
